Legend:
Format in all cases: functional
Keratinocyte [1] = assay: Effect on pro-inflammatory related gene expression in non-diabetic adult human primary keratinocytes assessed as IL1B mRNA levels at 1.96 uM after 6 hrs by qPCR analysis
Keratinocyte [2] = assay: Effect on MMP1 mRNA expression levels in non-diabetic young human primary keratinocytes at 1.96 uM after 6 hrs by qPCR analysis
In short: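 Primary keratinocytes from nondiabetic young and adult and diabetic adult donors; 400 000 cells per sample, 6 h exposure at 1.96 or 9.81 μM. RNA extracted and read on a high-throughput qPCR chip. Results are fold change versus 0.1% DMSO solvent control from 5−7 independent experiments over two donors per group, SD, one-way ANOVA with Bonferroni post-test.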

Fibroblast [3] = assay: Effect on MMP1 mRNA expression levels in non-diabetic young human primary fibroblasts at 1.96 uM after 6 hrs by qPCR analysis
In short: (§1)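 Primary dermal fibroblasts from one nondiabetic young, one nondiabetic adult and one diabetic adult donor; 320 000 cells per sample, 6 h at 1.96 or 9.81 μM. RNA measured on a high-throughput qPCR chip. Fold change versus 0.1% DMSO control, four independent experiments, SD, one-way ANOVA with Bonferroni post-test.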

Fibroblast [4] = assay: Effect on adhesion molecules related gene expression in diabetic adult human primary fibroblasts assessed as VCAM1 mRNA levels at 9.81 uM after 6 hrs by qPCR analysis
In short: (§2)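 Dermal fibroblasts from nondiabetic adult and diabetic adult donors, exposed for 6 h at 1.96 or 9.81 μM. ICAM-1 and VCAM-1 mRNA measured by standard qRT-PCR, n = 3. Fold change versus 0.1% DMSO control, SD, one-way ANOVA with Bonferroni post-test.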

Fibroblast [5] = assay: Effect on chemokines related gene expression in non-diabetic young human primary fibroblasts assessed as IL8 mRNA levels at 1.96 uM after 6 hrs by qPCR analysis
In short: (§3)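 Primary human dermal fibroblasts (young or adult nondiabetic, adult diabetic donor) were treated for 6 h against a 0.1% DMSO solvent control. RNA from 320 000 cells per sample was measured by Fluidigm Biomark high-throughput qPCR. Values are fold change relative to solvent control, from four independent experiments, with SD. One-way ANOVA with Bonferroni post-test was applied.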

Keratinocyte [6] = assay: Effect on pro-inflammatory related gene expression in non-diabetic adult human primary keratinocytes assessed as IL1R1 mRNA levels at 1.96 uM after 6 hrs by qPCR analysis
Fibroblast [7] = assay: Effect on pro-inflammatory related gene expression in diabetic adult human primary fibroblasts assessed as PTGS2 mRNA levels at 1.96 uM after 6 hrs by qPCR analysis
Fibroblast [8] = assay: Effect on chemokines related gene expression in diabetic adult human primary fibroblasts assessed as CCL2 mRNA levels at 1.96 uM after 6 hrs by qPCR analysis
Fibroblast [9] = assay: Effect on pro-inflammatory related gene expression in non-diabetic adult human primary fibroblasts assessed as IL1R1 mRNA levels at 9.81 uM after 6 hrs by qPCR analysis
Keratinocyte [10] = assay: Effect on cellular connection related gene expression in diabetic adult human primary keratinocytes assessed as GJB2 mRNA levels at 9.81 uM after 6 hrs by qPCR analysis
Keratinocyte [11] = assay: Effect on chemokines related gene expression in non-diabetic adult human primary keratinocytes assessed as IL8 mRNA levels at 1.96 uM after 6 hrs by qPCR analysis
Keratinocyte [12] = assay: Effect on growth factor related gene expression in diabetic adult human primary keratinocytes assessed as GDF15 mRNA levels at 9.81 uM after 6 hrs by qPCR analysis
In short: (§4)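 Primary human keratinocytes (nondiabetic young or adult, diabetic adult donors) were exposed to compound for 6 h, with 0.1% DMSO as solvent control. Total RNA came from 400 000 cells per sample and was assayed on a Fluidigm Biomark high-throughput qPCR chip. Results are fold change vs solvent control, from 2−4 independent experiments on two donors per group, with SD. Groups were compared by one-way ANOVA with Bonferroni post-test.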

Fibroblast [13] = assay: Effect on pro-inflammatory related gene expression in diabetic adult human primary fibroblasts assessed as PTGS2 mRNA levels at 9.81 uM after 6 hrs by qPCR analysis
Fibroblast [14] = assay: Effect on growth factor related gene expression in non-diabetic adult human primary fibroblasts assessed as VEGFA mRNA levels at 1.96 uM after 6 hrs by qPCR analysis; in short: as §3
Fibroblast [15] = assay: Effect on pro-inflammatory related gene expression in non-diabetic young human primary fibroblasts assessed as IL1R1 mRNA levels at 9.81 uM after 6 hrs by qPCR analysis
Keratinocyte [16] = assay: Effect on antioxidant related gene expression in non-diabetic young human primary keratinocytes assessed as SOD2 mRNA levels at 1.96 uM after 6 hrs by qPCR analysis
Fibroblast [17] = assay: Effect on chemokines related gene expression in diabetic adult human primary fibroblasts assessed as WDR26 mRNA levels at 9.81 uM after 6 hrs by qPCR analysis
Fibroblast [18] = assay: Effect on antiinflammatory related gene expression in non-diabetic young human primary fibroblasts assessed as NFKBIA mRNA levels at 9.81 uM after 6 hrs by qPCR analysis; in short: as §1
Keratinocyte [19] = assay: Effect on growth factor related gene expression in non-diabetic adult human primary keratinocytes assessed as PDGFB mRNA levels at 1.96 uM after 6 hrs by qPCR analysis; in short: as §4
Keratinocyte [20] = assay: Effect on pro-inflammatory related gene expression in non-diabetic young human primary keratinocytes assessed as PTGS2 mRNA levels at 9.81 uM after 6 hrs by qPCR analysis
Keratinocyte [21] = assay: Effect on antioxidant related gene expression in diabetic adult human primary keratinocytes assessed as SOD2 mRNA levels at 9.81 uM after 6 hrs by qPCR analysis
Fibroblast [22] = assay: Effect on MMP1 mRNA expression levels in diabetic adult human primary fibroblasts at 9.81 uM after 6 hrs by qPCR analysis; in short: as §1
Fibroblast [23] = assay: Effect on antiinflammatory related gene expression in non-diabetic young human primary fibroblasts assessed as SOCS3 mRNA levels at 9.81 uM after 6 hrs by qPCR analysis
Keratinocyte [24] = assay: Effect on cellular connection related gene expression in non-diabetic adult human primary keratinocytes assessed as GJB2 mRNA levels at 9.81 uM after 6 hrs by qPCR analysis
Keratinocyte [25] = assay: Effect on pro-inflammatory related gene expression in diabetic adult human primary keratinocytes assessed as IL1B mRNA levels at 1.96 uM after 6 hrs by qPCR analysis
Keratinocyte [26] = assay: Effect on pro-inflammatory related gene expression in non-diabetic adult human primary keratinocytes assessed as TNF mRNA levels at 9.81 uM after 6 hrs by qPCR analysis
Fibroblast [27] = assay: Effect on antioxidant related gene expression in non-diabetic adult human primary fibroblasts assessed as SOD2 mRNA levels at 1.96 uM after 6 hrs by qPCR analysis
Fibroblast [28] = assay: Effect on growth factor related gene expression in non-diabetic young human primary fibroblasts assessed as GDF15 mRNA levels at 9.81 uM after 6 hrs by qPCR analysis; in short: as §3
Fibroblast [29] = assay: Effect on adhesion molecules related gene expression in diabetic adult human primary fibroblasts assessed as ICAM1 mRNA levels at 1.96 uM after 6 hrs by qPCR analysis; in short: as §2

C=C(C)[C@@H]1CC[C@]2(CO)CC[C@]3(C)[C@H](CC[C@@H]4[C@@]5(C)CC[C@H](O)C(C)(C)[C@@H]5CC[C@]43C)[C@@H]12 [BETULIN]
fold change (FC) (Keratinocyte [1]): 0.8 | fold change (FC) (Keratinocyte [2]): 1 | fold change (FC) (Fibroblast [3]): 0.8 | fold change (FC) (Fibroblast [4]): 1.3 | fold change (FC) (Fibroblast [5]): 23.5 | fold change (FC) (Keratinocyte [6]): 0.7 | fold change (FC) (Fibroblast [7]): 4.1 | fold change (FC) (Fibroblast [8]): 3.7 | fold change (FC) (Fibroblast [9]): 4.9 | fold change (FC) (Keratinocyte [10]): 0.9 | fold change (FC) (Keratinocyte [11]): 24.2 | fold change (FC) (Keratinocyte [12]): 2.5 | fold change (FC) (Fibroblast [13]): 2.9 | fold change (FC) (Fibroblast [14]): 1.4 | fold change (FC) (Fibroblast [15]): 3.9 | fold change (FC) (Keratinocyte [16]): 1.3 | fold change (FC) (Fibroblast [17]): 1.2 | fold change (FC) (Fibroblast [18]): 3.2 | fold change (FC) (Keratinocyte [19]): 0.8 | fold change (FC) (Keratinocyte [20]): 1.5 | fold change (FC) (Keratinocyte [21]): 1.6 | fold change (FC) (Fibroblast [22]): 0.6 | fold change (FC) (Fibroblast [23]): 3.2 | fold change (FC) (Keratinocyte [24]): 0.8 | fold change (FC) (Keratinocyte [25]): 0.8 | fold change (FC) (Keratinocyte [26]): 6.1 | fold change (FC) (Fibroblast [27]): 18 | fold change (FC) (Fibroblast [28]): 5.1 | fold change (FC) (Fibroblast [29]): 6.3

Reference: ChEMBL document CHEMBL3853270, “Influence of Birch Bark Triterpenes on Keratinocytes and Fibroblasts from Diabetic and Nondiabetic Donors” (2016)
